Here are results for 9 compounds from ChEMBL document CHEMBL1149704, “Virtual screening application of a model of full-length HIV-1 integrase complexed with viral DNA” (Bioorg Med Chem Lett, 2007).

Test [1] deals with T1, Human immunodeficiency virus type 1 integrase (Human immunodeficiency virus 1, UniProt Q7ZJM1). Briefly: Inhibition of HIV1 integrase by BioVeris assay. Put shortly: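 Electrochemiluminescent high-throughput screen measuring HIV-1 integrase strand transfer in the presence of Mg2+, with ruthenium-labelled reagents.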
T1 sequence (Q7ZJM1 whole entry): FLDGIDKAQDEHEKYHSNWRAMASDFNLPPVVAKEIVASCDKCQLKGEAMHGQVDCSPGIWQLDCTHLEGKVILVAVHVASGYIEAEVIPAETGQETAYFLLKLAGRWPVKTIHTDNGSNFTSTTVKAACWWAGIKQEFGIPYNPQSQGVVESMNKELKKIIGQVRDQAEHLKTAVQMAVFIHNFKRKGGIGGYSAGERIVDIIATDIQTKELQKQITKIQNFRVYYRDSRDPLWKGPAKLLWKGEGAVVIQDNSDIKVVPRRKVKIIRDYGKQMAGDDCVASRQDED
Test [2] deals with T1, Human immunodeficiency virus type 1 integrase. Briefly: Inhibition of HIV1 integrase strand transfer activity. A digest of the protocol:
(§1)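 Hits from the electrochemiluminescent screen were confirmed in a gel-based assay with Mg2+. IC50 values were determined separately for 3'-processing and strand transfer.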

Test [3] has the same target. Briefly: Inhibition of HIV1 integrase 3' processing activity. Put shortly: as §1

In general, IC50 refers to the concentration at which inhibition is half-maximal. Read a low IC50 as greater potency. As to `O=C(O)COc1ccccc1/C=N/NC(=O)CSc1nc2ccccc2[nH]1`, the IC50 was 780 µM in test [1], 120 µM in test [2] and 155 µM in test [3].

As for `C=C(NNC(=O)c1c[nH]c2ccccc12)c1cccc(NC(=O)CCCC(=O)O)c1`, the half-inhibitory concentration (IC50) in test [1] was determined as 141 µM; in test [2] it was 70 µM; in test [3], 120 µM.

As to `CC(C)n1nc(C(=O)NN/C(=C/CC(=O)O)c2ccc(Br)cc2)c2ccccc2c1=O`, the IC50 in test [1] amounted to 670 µM; in test [3] it was 295 µM.

Turning to `Cc1[nH]nc(O)c1CC(=O)N/N=C/c1ccccc1OCC(=O)O`, the concentration for half-maximal inhibition (IC50) in test [1] is 580 µM; in test [2] it was 54 µM; in test [3], 121 µM.

`C=C(NNC(=O)C1CC1c1ccccc1)c1cccc(NC(=O)C2CCCCC2C(=O)O)c1` (stereo unspecified): the concentration for half-maximal inhibition (IC50) in test [1] was 113 µM; in test [2], 49 µM; in test [3], 65 µM.

On to `Cc1n[nH]c(O)c1C(c1ccc(-c2ccc(Cl)c(C(=O)O)c2)o1)c1c(O)n[nH]c1C`, for which the concentration for half-maximal inhibition (IC50) in test [1] was found to be 121 µM; in test [2] it was 57 µM; in test [3] it was 87 µM.

Take `C=C(NNC(=O)Cc1ccc(O)cc1)c1ccc(NC(=O)CCC(=O)O)cc1`: the half-maximal inhibitory concentration (IC50) in test [1] stood at 292 µM; in test [2], 114 µM; in test [3], 204 µM.

As for `O=C(O)CCC(=O)Nc1ccccc1-c1ccccc1NC(=O)CCC(=O)O`, the IC50 in test [1] is 37 µM; in test [2], over 333 µM; in test [3] it was over 333 µM.

For `C=C(NNC(=O)C(C)Oc1ccccc1Cl)c1cccc(NC(=O)C2CCCCC2C(=O)O)c1` (stereo unspecified), the IC50 is 182 µM in test [1], over 333 µM in test [2] and over 333 µM in test [3].
